{"source": "ChEMBL document CHEMBL3612059", "about": "“Synthesis of 1,2-benzisoxazole tethered 1,2,3-triazoles that exhibit anticancer activity in acute myeloid leukemia cell lines by inhibiting histone deacetylases, and inducing p21 and tubulin acetylation” (Bioorg Med Chem, 2015)", "key": {"MOLM-14 [1]": {"system": "MOLM-14", "assay": "Induction of apoptosis in human MOLM14 cells assessed as early apoptotic cells at 5 uM after 72 hrs by Annexin V-FITC/propidium iodide staining-based flow cytometric analysis (reference value: 7%)", "type": "functional", "procedure,_shortened": "(§1)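 100,000 cells per well treated with 2.5, 5.0 or 10 μM for 72 h. Washed in ice-cold Ca/Mg-free PBS, resuspended in 100 μl binding buffer, stained with 5 μl PI plus 3 μl annexin V-FITC for 15 min in the dark, then read immediately by flow cytometry. Quadrants scored as live, early apoptotic, late apoptotic and necrotic.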"}, "MOLM-14 [2]": {"system": "MOLM-14", "assay": "Induction of apoptosis in human MOLM14 cells assessed as early apoptotic cells at 10 uM after 72 hrs by Annexin V-FITC/propidium iodide staining-based flow cytometric analysis (reference value: 7%)", "type": "functional", "procedure,_shortened": "as §1"}, "MV4-11 [3]": {"system": "MV4-11", "assay": "Induction of apoptosis in human MV4-11 cells assessed as late apoptotic cells at 5 uM after 72 hrs by Annexin V-FITC/propidium iodide staining-based flow cytometric analysis (reference value: 2%)", "type": "functional", "procedure,_shortened": "as §1"}, "MV4-11 [4]": {"system": "MV4-11", "assay": "Induction of apoptosis in human MV4-11 cells assessed as necrotic cells at 10 uM after 72 hrs by Annexin V-FITC/propidium iodide staining-based flow cytometric analysis relative to control", "type": "functional", "procedure,_shortened": "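MV4-11 cells (RPMI, 10 % FBS, 37 °C, 5 % CO2), 100,000 per well, exposed to PTB at 2.5, 5.0 or 10 μM for 72 h. Washed in ice-cold Ca/Mg-free PBS, stained with annexin V-FITC and PI in 1X binding buffer for 15 min in the dark, then read at once by flow cytometry. Necrotic cells are the annexin-negative/PI-positive quadrant.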"}, "MOLM-14 [5]": {"system": "MOLM-14", "assay": "Upregulation of p21 protein expression in human MOLM14 cells by Western blot analysis", "type": "functional, cell-based"}, "[6]": {"assay": "Inhibition of cyclin D protein expression in human MOLM13 cells by Western blot analysis", "type": "functional, cell-based", "conditions": "MOLM-13"}, "MV4-11 [7]": {"system": "MV4-11", "assay": "Cytotoxicity against human MV4-11 cells assessed as cell viability at 0.25 to 5 uM by MTT assay", "type": "functional, cell-based", "procedure,_shortened": "(§2)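 AML cells kept in RPMI with 10 % FBS and 1 % penicillin-streptomycin at 37 °C, 5 % CO₂, mycoplasma-screened. Seeded at 8,000 cells/well across a range of concentrations and read at several times up to 96 h. MTT added to 0.5 mg/ml final for 3 h at 37 °C, formazan dissolved in SDS-HCl, absorbance read at 570 nm. IC50 taken from the dose-response curves.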"}, "MOLM-14 [8]": {"system": "MOLM-14", "assay": "Cytotoxicity against human MOLM14 cells assessed as cell viability measured at 96 hrs by MTT assay", "type": "functional, cell-based", "conditions": "MOLM-14, 96 h", "procedure,_shortened": "as §2"}, "MV4-11 [9]": {"system": "MV4-11", "assay": "Cell cycle arrest in human MV4-11 cells assessed as accumulation at sub-G1 phase after 72 hrs by propidium iodide staining-based flow cytometric analysis", "type": "functional", "procedure,_shortened": "(§3)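 Cells in RPMI with 10 % FBS at 37 °C, 5 % CO₂; treated up to 72 h, washed in cold PBS, fixed in -20 °C-precooled 70 % ethanol at 4 °C. Stained with 50 µg/ml PI, 1 % Triton X-100 and 20 µg/ml RNase A in PBS, 30 min, 37 °C, dark. Cell-cycle phases read by flow cytometry; three independent experiments, mean ± SD.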"}, "MOLM-14 [10]": {"system": "MOLM-14", "assay": "Cell cycle arrest in human MOLM14 cells assessed as decrease in cells level at G1 phase after 72 hrs by propidium iodide staining-based flow cytometric analysis", "type": "functional", "procedure,_shortened": "as §3"}, "MOLM-14 [11]": {"system": "MOLM-14", "assay": "Induction of apoptosis in human MOLM14 cells assessed as early apoptotic cells at 2.5 uM after 72 hrs by Annexin V-FITC/propidium iodide staining-based flow cytometric analysis (reference value: 7%)", "type": "functional", "procedure,_shortened": "as §1"}, "MOLM-14 [12]": {"system": "MOLM-14", "assay": "Induction of apoptosis in human MOLM14 cells assessed as late apoptotic cells at 2.5 uM after 72 hrs by Annexin V-FITC/propidium iodide staining-based flow cytometric analysis (reference value: 2%)", "type": "functional", "procedure,_shortened": "as §1"}, "MOLM-13 (Homo sapiens) [13]": {"system": "MOLM-13 (Homo sapiens)", "assay": "Cytotoxicity against human MOLM13 cells assessed as cell viability after 24 to 96 hrs by MTT assay"}, "MOLM-13 (Homo sapiens) [14]": {"system": "MOLM-13 (Homo sapiens)", "assay": "Cytotoxicity against human MOLM13 cells assessed as cell viability measured at 96 hrs by MTT assay", "conditions": "MOLM-13, 96 h"}, "MOLM-13 (Homo sapiens) [15]": {"system": "MOLM-13 (Homo sapiens)", "assay": "Induction of apoptosis in human MOLM13 cells assessed as upregulation of cleaved PARP expression after 24 hrs by Western blot analysis"}, "MOLM-13 (Homo sapiens) [16]": {"system": "MOLM-13 (Homo sapiens)", "assay": "Induction of apoptosis in human MOLM13 cells assessed as upregulation of cleaved caspase-9 expression after 24 hrs by Western blot analysis"}, "MOLM-13 (Homo sapiens) [17]": {"system": "MOLM-13 (Homo sapiens)", "assay": "Cell cycle arrest in human MOLM13 cells assessed as accumulation at sub-G1 phase after 72 hrs by propidium iodide staining-based flow cytometric analysis"}, "MOLM-13 (Homo sapiens) [18]": {"system": "MOLM-13 (Homo sapiens)", "assay": "Cell cycle arrest in human MOLM13 cells assessed as decrease in cells level at G1 phase after 72 hrs by propidium iodide staining-based flow cytometric analysis"}, "MOLM-13 (Homo sapiens) [19]": {"system": "MOLM-13 (Homo sapiens)", "assay": "Induction of apoptosis in human MOLM13 cells assessed as necrotic cells at 5 uM after 72 hrs by Annexin V-FITC/propidium iodide staining-based flow cytometric analysis (reference value: 3%)"}, "MOLM-13 (Homo sapiens) [20]": {"system": "MOLM-13 (Homo sapiens)", "assay": "Induction of apoptosis in human MOLM13 cells assessed as necrotic cells at 2.5 uM after 72 hrs by Annexin V-FITC/propidium iodide staining-based flow cytometric analysis (reference value: 3%)"}, "MOLM-13 (Homo sapiens) [21]": {"system": "MOLM-13 (Homo sapiens)", "assay": "Induction of apoptosis in human MOLM13 cells assessed as late apoptotic cells at 10 uM after 72 hrs by Annexin V-FITC/propidium iodide staining-based flow cytometric analysis (reference value: 7%)"}, "MOLM-13 (Homo sapiens) [22]": {"system": "MOLM-13 (Homo sapiens)", "assay": "Induction of apoptosis in human MOLM13 cells assessed as late apoptotic cells at 2.5 uM after 72 hrs by Annexin V-FITC/propidium iodide staining-based flow cytometric analysis (reference value: 7%)"}, "MOLM-13 (Homo sapiens) [23]": {"system": "MOLM-13 (Homo sapiens)", "assay": "Induction of apoptosis in human MOLM13 cells assessed as early apoptotic cells at 10 uM after 72 hrs by Annexin V-FITC/propidium iodide staining-based flow cytometric analysis (reference value: 11%)"}}, "note": "Activity calls are given as the source filed them. The rule behind the calls is not given here."}
{"molecule": "c1ccc(Oc2ccc(-c3cn(-c4noc5ccccc45)nn3)cc2)cc1", "values": [{"measurement": "Activity", "setting": "MOLM-14 [1]", "result": 17, "unit": "%"}, {"measurement": "Activity", "setting": "MOLM-14 [2]", "result": 24, "unit": "%"}, {"measurement": "Activity", "setting": "MV4-11 [3]", "result": 20, "unit": "%"}, {"measurement": "Activity", "setting": "MV4-11 [4]", "result": 5, "unit": "%"}, {"measurement": "Activity", "setting": "MOLM-14 [5]", "result": "Active"}, {"measurement": "inhibition", "setting": "[6]", "result": "Dose-dependent effect"}, {"measurement": "Activity", "setting": "MV4-11 [7]", "result": "Dose-dependent effect"}, {"measurement": "IC50", "setting": "MOLM-14 [8]", "result": 2, "unit": "µM"}, {"measurement": "Activity", "setting": "MV4-11 [9]", "result": "Active"}, {"measurement": "Activity", "setting": "MOLM-14 [10]", "result": "Active"}, {"measurement": "Activity", "setting": "MOLM-14 [11]", "result": 12, "unit": "%"}, {"measurement": "Activity", "setting": "MOLM-14 [12]", "result": 26, "unit": "%"}, {"measurement": "Activity", "setting": "MOLM-13 (Homo sapiens) [13]", "result": "Dose-dependent effect"}, {"measurement": "IC50", "setting": "MOLM-13 (Homo sapiens) [14]", "result": 1, "unit": "µM"}, {"measurement": "Activity", "setting": "MOLM-13 (Homo sapiens) [15]", "result": "Dose-dependent effect"}, {"measurement": "Activity", "setting": "MOLM-13 (Homo sapiens) [16]", "result": "Dose-dependent effect"}, {"measurement": "Activity", "setting": "MOLM-13 (Homo sapiens) [17]", "result": "Active"}, {"measurement": "Activity", "setting": "MOLM-13 (Homo sapiens) [18]", "result": "Active"}, {"measurement": "Activity", "setting": "MOLM-13 (Homo sapiens) [19]", "result": 18, "unit": "%"}, {"measurement": "Activity", "setting": "MOLM-13 (Homo sapiens) [20]", "result": 14, "unit": "%"}, {"measurement": "Activity", "setting": "MOLM-13 (Homo sapiens) [21]", "result": 35, "unit": "%"}, {"measurement": "Activity", "setting": "MOLM-13 (Homo sapiens) [22]", "result": 20, "unit": "%"}, {"measurement": "Activity", "setting": "MOLM-13 (Homo sapiens) [23]", "result": 28, "unit": "%"}]}
